# Laboratory results from ChEMBL document CHEMBL4339209, “Chemical modifications of imidazole-containing alkoxyamines increase C-ON bond homolysis rate: Effects on their cytotoxic properties in glioblastoma cells” (Bioorg Med Chem, 2019).
# Key:
# [1] = Dissociation constant, pKa of the compound in 1:1 v/v D2O/CD3OD by 1H-NMR spectrometric method; type: physicochemical
# Summary of the method: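 Samples in D2O/CD3OD (1:1 v/v) were adjusted with DCl/NaOD to a series of pH* values, read on a meter calibrated with non-deuterated standards, and 1H-NMR was recorded at 400 MHz. Imidazole proton chemical shifts were plotted against pH* and fitted sigmoidally. The pKa* was converted by pH = 0.929 pH* + 0.42.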
# [2] = Drug homolysis in H2O/MeOH buffered with Na2CO3/NaHCO3 at pH 10.3 assessed as activation energy in presence of alkyl radical scavenger TEMPOR by 31P[1H]-NMR analysis
# [3] = Drug homolysis in H2O/MeOH buffered with HCl/KCl at pH 2.2 assessed as activation energy in presence of alkyl radical scavenger TEMPOR by 31P[1H]-NMR analysis
# [4] = Drug homolysis in H2O/MeOH buffered with Na2CO3/NaHCO3 at pH 10.3 assessed as rate constant by measuring nitroxide level in presence of alkyl radical scavenger TEMPOR by 31P[1H]-NMR analysis
# [5] = Drug homolysis in H2O/MeOH buffered with HEPES/NaCl at pH 7.4 assessed as rate constant by measuring nitroxide level in presence of alkyl radical scavenger TEMPOR by 31P[1H]-NMR analysis
# [6] = Drug homolysis in H2O/MeOH buffered with HCl/KCl at pH 2.2 assessed as rate constant by measuring nitroxide level in presence of alkyl radical scavenger TEMPOR by 31P[1H]-NMR analysis
# [7] = Drug homolysis in H2O/MeOH buffered with HEPES/NaCl at pH 7.4 assessed as activation energy in presence of alkyl radical scavenger TEMPOR by 31P[1H]-NMR analysis
# U-87 MG = experiment: Cytotoxicity against human U87MG cells assessed as reduction in cell survival measured after 72 hrs by MTT assay; type: functional, cell-based; conditions: for Activity: U-87MG ATCC
# Summary of the method: (§1)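 MTT viability on 2D cultures, U87-MG in DMEM and U251-MG in EMEM with […], both with 10% FBS and Pen Strep. 5000 cells seeded, then 72 h exposure to 500, 250, 100, 50, 25, 10 and 5 μM (DMSO at most […]). MTT 0.5 mg/mL for 1 h, formazan in DMSO read at 550 nm. Survival as % of control. IC50 determined graphically. At least triplicate.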
# U-251 = experiment: Cytotoxicity against human U251MG cells assessed as reduction in cell survival measured after 72 hrs by MTT assay; type: functional, cell-based; summary of the method: as §1
# [8] = Half life in H2O/MeOH buffered with HEPES/NaCl at pH 7.4 in presence of alkyl radical scavenger TEMPOR by 31P[1H]-NMR analysis; type: physicochemical; conditions: for half-life: H2O/MeOH buffered with HEPES/NaCl; for t1/2: buffer
# [9] = Stability in H2O/MeOH buffered with HEPES/NaCl at pH 7.4 assessed as temperature; type: physicochemical; conditions: buffer
# [10] = n-octanol/phosphate buffered saline partition coefficient, log D of the compound at pH 7.4 by shake-flask method; type: physicochemical
# Summary of the method: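 Shake-flask partition between pre-saturated n-octanol and PBS at pH 7.4. The aqueous phase was quantified by RP-HPLC on a 4.6 × 50 mm column, eluting with CH3CN/H2O (each with 0.1% TFA) from 10:90 to 100:0 over 10 min.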
# [11] = Half life in H2O/MeOH buffered with Na2CO3/NaHCO3 at pH 10.3 in presence of alkyl radical scavenger TEMPOR by 31P[1H]-NMR analysis; type: physicochemical; conditions: buffer, pH 10.3
# [12] = Half life in H2O/MeOH buffered with HCl/KCl at pH 2.2 in presence of alkyl radical scavenger TEMPOR by 31P[1H]-NMR analysis; type: physicochemical; conditions: buffer
smiles,measurement,setting,value
CCOP(=O)(OCC)C(N(OC(C)n1ccnc1)C(C)(C)C)C(C)(C)C (stereo in doubt; form 2),pKa,[1],5.81
CCOP(=O)(OCC)C(N(OC(C)c1cn(C)cn1)C(C)(C)C)C(C)(C)C (stereo in doubt; form 1),Ea,[2],30.2 kcal/mol
same,Ea,[3],28.3 kcal/mol
same,Kdiss,[4],4.89 ×10⁻⁵ /s
same,Kdiss,[5],8.58 ×10⁻⁵ /s
same,Kdiss,[6],7.84 ×10⁻⁴ /s
same,Ea,[7],29.8 kcal/mol
same,Activity,U-87 MG,Dose-dependent effect
same,Activity,U-251,Dose-dependent effect
CCOP(=O)(OCC)C(N(OC(C)c1cc[n+](C)cc1)C(C)(C)C)C(C)(C)C (stereo not given),half-life,[8],0.75 h
same,IC50,U-87 MG,250 µM
CCOP(=O)(OCC)C(N(OC(C)c1cn(C)c[n+]1C)C(C)(C)C)C(C)(C)C (stereo in doubt; form 1) [listing 1 of 2 here],T,[9],70 °C
same,half-life,[8],25 h
same,IC50,U-87 MG,25 to 380 µM
same,logD,"[10]; n-octanol/phosphate buffered saline, read-out: logD",0.8
CCOP(=O)(OCC)C(N(OC(C)c1c[nH]cn1)C(C)(C)C)C(C)(C)C (stereo in doubt; form 1),Ea,[2],29.4 kcal/mol
same,Ea,[3],28.5 kcal/mol
same,Kdiss,[4],1.53 ×10⁻⁴ /s
same,Kdiss,[5],2.08 ×10⁻⁴ /s
same,Kdiss,[6],5.23 ×10⁻⁴ /s
same,Ea,[7],29.2 kcal/mol
same,Activity,U-87 MG,Dose-dependent effect
same,Activity,U-251,Dose-dependent effect
CCOP(=O)(OCC)C(N(OC(C)c1cn(C)c[n+]1C)C(C)(C)C)C(C)(C)C (stereo in doubt; form 1) [listing 2 of 2 here],Kdiss,[5],5.73 ×10⁻⁴ /s
same,Ea,[7],27.7 kcal/mol
same,Activity,U-87 MG,Dose-dependent effect
same,Activity,U-251,Dose-dependent effect
Cn1nnc2c(C(N)=O)ncn2c1=O [TEMOZOLOMIDE],IC50,"U-251; U-251, 72 h",455 µM
CCOP(=O)(OCC)C(N(OC(C)c1ncc[nH]1)C(C)(C)C)C(C)(C)C (stereo in doubt; form 1),Ea,[2],29.2 kcal/mol
same,Ea,[3],26.7 kcal/mol
same,Kdiss,[4],1.97 ×10⁻⁴ /s
same,Kdiss,[5],2 ×10⁻⁴ /s
same,Kdiss,[6],7.47 ×10⁻⁴ /s
same,Ea,[7],28.4 kcal/mol
same,Activity,U-87 MG,Dose-dependent effect
same,Activity,U-251,Dose-dependent effect
CCOP(=O)(OCC)C(N(OC(C)c1n(C)cc[n+]1C)C(C)(C)C)C(C)(C)C (stereo in doubt; form 2) [listing 1 of 2 here],T,[9],60 °C
same,t1/2,[8],3.4 h
same,logD,[10]; octanol/water,0.5
CCOP(=O)(OCC)C(N(OC(C)c1nccn1C)C(C)(C)C)C(C)(C)C (stereo in doubt; form 2),pKa,[1],6.5
same,t1/2,[11],39 h
same,t1/2,[12],1.98 h
same,t1/2,[8],10 h
same,logD,[10]; octanol/water,3.7
CCOP(=O)(OCC)C(N(OC(C)c1cn(C)c[n+]1C)C(C)(C)C)C(C)(C)C (stereo in doubt; form 2),T,[9],80 °C
same,t1/2,[8],29 h
same,logD,[10]; octanol/water,0.4
CCOP(=O)(OCC)C(N(OC(C)c1n(C)cc[n+]1C)C(C)(C)C)C(C)(C)C (stereo in doubt; form 2) [listing 2 of 2 here],Kdiss,[5],1.1 ×10⁻³ /s
same,Ea,[7],26.4 kcal/mol
same,Activity,U-87 MG,Dose-dependent effect
same,Activity,U-251,Dose-dependent effect
CCOP(=O)(OCC)C(N(OC(C)c1nccn1C)C(C)(C)C)C(C)(C)C (stereo in doubt; form 1),Ea,[2],28.7 kcal/mol
same,Ea,[3],26.2 kcal/mol
same,Kdiss,[4],4.31 ×10⁻⁴ /s
same,Kdiss,[5],4.76 ×10⁻⁴ /s
same,Kdiss,[6],1.51 ×10⁻³ /s
same,Ea,[7],27.8 kcal/mol
same,Activity,U-87 MG,Dose-dependent effect
same,Activity,U-251,Dose-dependent effect
CCOP(=O)(OCC)C(N(OC(C)c1ccncc1)C(C)(C)C)C(C)(C)C (stereo not given),pKa,"[1]; 1:1 v/v D2O/CD3OD, read-out: pKa",4.7
